# Data reported in ChEMBL document CHEMBL4392827, “Tryptamine derivatives disarm colistin resistance in polymyxin-resistant gram-negative bacteria” (Bioorg Med Chem, 2019).
# Experiments:
# Acinetobacter baumannii [1] = assay: Potentiation of colistin-induced antimicrobial activity against colistin-resistant Acinetobacter baumannii ATCC 17978 expressing mcr1 gene assessed as fold reduction in colistin MIC at 60 uM after 18 hrs by broth microdilution assay; assay type: functional
# Outline: (§1)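 Checkerboard-style resensitization following adapted CLSI broth microdilution. Bacteria were grown 4–6 h in CAMHB and subcultured to 5×10^5 CFU/mL. Adjuvant was added from DMSO stock and held constant while colistin was serially diluted in the dosed subculture. Plates were incubated stationary at 37°C for 18 h, then MICs were read. Fold reduction was taken relative to the colistin MIC without adjuvant.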
# Acinetobacter baumannii [2] = assay: Toxicity in Acinetobacter baumannii 4106 after 18 hrs by broth microdilution assay; assay type: organism-based; details: in vitro
# Outline: (§2)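 Single-agent MIC per CLSI broth microdilution. Cells from a 4–6 h culture in cation-adjusted Mueller-Hinton broth adjusted to 5 ×10^5 CFU/mL. Compound (DMSO stock) added to 200 μM top concentration and twofold serially diluted six times, with an untreated control row. Plates sealed and incubated stationary at 37°C for 18 h before MIC read.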
# Klebsiella pneumoniae [3] = assay: Toxicity in Klebsiella pneumoniae B9 after 18 hrs by broth microdilution assay; assay type: organism-based; outline: as §2
# Acinetobacter baumannii [4] = assay: Toxicity in Acinetobacter baumannii ATCC 17978 expressing mcr1 gene after 18 hrs by broth microdilution assay; assay type: organism-based; outline: as §2
# Acinetobacter baumannii [5] = assay: Potentiation of colistin-induced antimicrobial activity against colistin-resistant Acinetobacter baumannii isolate 3941 assessed as fold reduction in colistin MIC at 60 uM after 18 hrs by broth microdilution assay; assay type: functional; outline: as §1
# Acinetobacter baumannii [6] = assay: Potentiation of colistin-induced antimicrobial activity against colistin-resistant Acinetobacter baumannii isolate 3942 assessed as fold reduction in colistin MIC at 60 uM after 18 hrs by broth microdilution assay; assay type: functional; outline: as §1
# Escherichia coli = assay: Potentiation of colistin-induced antimicrobial activity against Escherichia coli ATCC 25922 assessed as fold reduction in colistin MIC at 60 uM after 18 hrs by broth microdilution assay; assay type: functional
# Outline: (§3)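 Bacteria grown 4–6 h in cation-adjusted Mueller-Hinton broth and diluted to 5 ×10^5 CFU/mL. Adjuvant from DMSO stock held at fixed 60 μM while colistin is twofold serially diluted in the same adjuvant-dosed broth. Plates sealed and kept stationary at 37°C for 18 h. Colistin MIC read and fold reduction taken relative to colistin alone.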
# Klebsiella pneumoniae [7] = assay: Potentiation of colistin-induced antimicrobial activity against Klebsiella pneumoniae ATCC BAA-2146 expressing NDM1 gene assessed as fold reduction in colistin MIC at 60 uM after 18 hrs by broth microdilution assay; assay type: functional; outline: as §3
# Acinetobacter baumannii [8] = assay: Potentiation of colistin-induced antimicrobial activity against colistin-resistant Acinetobacter baumannii isolate 3942 assessed as fold reduction in colistin MIC at 50 uM after 18 hrs by broth microdilution assay; assay type: functional
# Outline: (§4)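 CLSI-adapted broth microdilution. Bacteria were grown 4–6 h in cation-adjusted Mueller-Hinton broth and subcultured to 5 ×10^5 CFU/mL. The subculture was dosed with adjuvant from DMSO stock at a constant final concentration, then colistin was added and serially diluted across wells. Plates were incubated stationary at 37°C for 18 h and the MIC recorded. Fold reduction is relative to the colistin MIC without adjuvant.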
# Acinetobacter baumannii [9] = assay: Potentiation of colistin-induced antimicrobial activity against colistin-resistant Acinetobacter baumannii isolate 3942 assessed as fold reduction in colistin MIC at 30 uM after 18 hrs by broth microdilution assay; assay type: functional; outline: as §4
# Acinetobacter baumannii [10] = assay: Potentiation of colistin-induced antimicrobial activity against colistin-resistant Acinetobacter baumannii isolate 3942 assessed as fold reduction in colistin MIC at 20 uM after 18 hrs by broth microdilution assay; assay type: functional; outline: as §4
# Acinetobacter baumannii [11] = assay: Potentiation of colistin-induced antimicrobial activity against colistin-resistant Acinetobacter baumannii isolate 3942 assessed as fold reduction in colistin MIC at 10 uM after 18 hrs by broth microdilution assay; assay type: functional; outline: as §4
# Klebsiella pneumoniae [12] = assay: Potentiation of colistin-induced antimicrobial activity against colistin-resistant Klebsiella pneumoniae isolate C3 assessed as fold reduction in colistin MIC at 40 uM after 18 hrs by broth microdilution assay; assay type: functional; outline: as §4
# Klebsiella pneumoniae [13] = assay: Potentiation of colistin-induced antimicrobial activity against colistin-resistant Klebsiella pneumoniae isolate C3 assessed as fold reduction in colistin MIC at 30 uM after 18 hrs by broth microdilution assay; assay type: functional; outline: as §4
# Klebsiella pneumoniae [14] = assay: Potentiation of colistin-induced antimicrobial activity against colistin-resistant Klebsiella pneumoniae isolate C3 assessed as fold reduction in colistin MIC at 20 uM after 18 hrs by broth microdilution assay; assay type: functional; outline: as §4
# Klebsiella pneumoniae [15] = assay: Potentiation of colistin-induced antimicrobial activity against colistin-resistant Klebsiella pneumoniae isolate C3 assessed as fold reduction in colistin MIC at 15 uM after 18 hrs by broth microdilution assay; assay type: functional; outline: as §4
# Klebsiella pneumoniae [16] = assay: Potentiation of colistin-induced antimicrobial activity against colistin-resistant Klebsiella pneumoniae isolate C3 assessed as fold reduction in colistin MIC at 5 uM after 18 hrs by broth microdilution assay; assay type: functional; outline: as §4
# Acinetobacter baumannii [17] = assay: Potentiation of colistin-induced antimicrobial activity against colistin-resistant Acinetobacter baumannii isolate 3942 after 18 hrs by broth microdilution assay; assay type: functional, organism-based
# Outline: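 Colistin MIC was determined by adapted CLSI broth microdilution in CAMHB (5×10^5 CFU/mL inoculum), with adjuvant held at fixed levels of 5, 10, 15, 20, 30, 40, 50 or 60 μM. Adjuvant was dosed from DMSO stock while colistin was serially diluted. Plates were incubated stationary at 37°C for 18 h. Fold reduction was taken versus colistin alone.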
# Klebsiella pneumoniae [18] = assay: Induction of membrane permeabilization in colistin-resistant Klebsiella pneumoniae isolate C3 at 60 uM measured after 1 hr by SYTO-9/propidium iodide staining based fluorescence assay relative to control; assay type: functional
# Outline: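 Cells were grown overnight in CAMHB at 37°C, diluted 1:10 and grown 4 h more to an OD600 of ~0.3. They were pelleted, washed with sterile water and resuspended at 1/10 volume in water containing compound. After 1 h at 37°C with shaking, cells were washed and stained with SYTO-9/propidium iodide (1:1, 3 μL/mL) for 15 min at RT. Emission was read at 530 and 645 nm (excitation 485 nm), and the green/red ratio was expressed as % of the untreated control.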
compound,measurement,setting,value
O=C(NCc1c[nH]c2ccccc12)c1cc(Br)c(Br)[nH]1,fold change (FC),Acinetobacter baumannii [1],32
same,MIC,Acinetobacter baumannii [2],> 200 µM
same,MIC,Klebsiella pneumoniae [3],> 200 µM
same,MIC,Acinetobacter baumannii [4],> 200 µM
same,fold change (FC),Acinetobacter baumannii [5],1024
same,fold change (FC),Acinetobacter baumannii [6],2048
same,fold change (FC),Escherichia coli,4
same,fold change (FC),Klebsiella pneumoniae [7],0
same,fold change (FC),Acinetobacter baumannii [8],512
same,fold change (FC),Acinetobacter baumannii [9],128
same,fold change (FC),Acinetobacter baumannii [10],16
same,fold change (FC),Acinetobacter baumannii [11],2
same,fold change (FC),Klebsiella pneumoniae [12],256
same,fold change (FC),Klebsiella pneumoniae [13],128
same,fold change (FC),Klebsiella pneumoniae [14],128
same,fold change (FC),Klebsiella pneumoniae [15],64
same,fold change (FC),Klebsiella pneumoniae [16],4
same,Activity,Acinetobacter baumannii [17],Dose-dependent effect
same,fold change (FC),Klebsiella pneumoniae [18],1.5
